Lmaj promast – inhibitors of Leishmania major promastigote growth. Leishmania major promastigotes, resazurin fluorescence viability. 9% of 200,000 active. inhibition, % at 10 µM. AID 1063;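 note: promastigotes grown with compound for 44 hours at 28 °C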
PKD1 inh – inhibitors of human PKD1 kinase; AID 797; 0.056% of 200,000 active; PKD1 kinase fluorescence polarization assay; Q15139; inhibition, % (test concentration not listed)
Rad51 HR inh – Rad51 (human) homologous recombination inhibition. Q06609. hRad51 DNA strand exchange, fluorescence dequenching. inhibition, % at 10 µM. 0.085% of 200,000 active;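 active = inhibition above 40% at the single screening dose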;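 note: 0% = DMSO control wells and 100% = blanks with heterologous ssDNA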
Target sequence (Q06609 whole entry, looked up): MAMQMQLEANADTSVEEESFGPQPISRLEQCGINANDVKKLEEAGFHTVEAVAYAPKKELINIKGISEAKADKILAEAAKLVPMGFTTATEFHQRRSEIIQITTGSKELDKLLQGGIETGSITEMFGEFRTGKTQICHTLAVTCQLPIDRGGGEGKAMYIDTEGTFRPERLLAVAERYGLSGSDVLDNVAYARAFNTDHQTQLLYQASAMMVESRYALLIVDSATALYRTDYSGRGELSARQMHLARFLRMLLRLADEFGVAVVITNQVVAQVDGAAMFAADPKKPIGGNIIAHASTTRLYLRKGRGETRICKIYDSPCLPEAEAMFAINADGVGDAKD
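Material: human Rad51–ssDNA filaments; Probe or stimulus: labelled 47-mer dsDNA for strand exchange; Doses: single 10 µM dose; Incubation: 37 °C 15-min filament assembly, 30-min compound preincubation, 15-min exchange; Technique: FRET fluorescence dequenching, excitation 485 nm, emission 520 nm; Measure: Fluorescence-based percent inhibition, control- and blank-normalised; Benchmarks: plate control and blank wells.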
Wee1 degr inh – inhibitors of human Wee1 degradation; P30291; 1.2% of 220,000 active; reporter increase, % at 5 µM; HeLa Luc-Wee1K328M stability, luciferase luminescence; 100% = proteasome inhibitor MG132 effect;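 active = activation above the mean of all tested compounds plus 3 SD, set per screening run, cut at about 8.8% in these data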;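 note: cells exposed to compound for 20 h before luminescence read; 0% = DMSO alone and 100% = MG132 at 30 µM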
Arbovirus anti – blocks arbovirus infection; inhibition, % at 10 µM; arbovirus infection cell-based antiviral screen; 0.37% of 200,000 active; AID 1251; in the data active = inhibition above about 30%
CHOP inhibitor – blocks CHOP induction under ER stress. 3.8% of 220,000 active. AID 2732. inhibition, % at 10 µM. CHO-K1 CHOP-promoter luciferase, tunicamycin-induced, 15-18 h;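 active = compounds that reduced the stress-induced luciferase reporter signal by more than about 70% of percent inhibition, limit read from the data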;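 note: 0% = tunicamycin plus vehicle and 100% = wells without tunicamycin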
* marks the source's active call; other numbers are inactive results; x = not tested or not shown. In the library only some 12% were active in any assay of this set; here they are far more common. Cut-off read from the data, not from the text of the source, unless noted: active = inhibition above about 50%; inactive = the rest.

SMILES	Lmaj promast	PKD1 inh	Rad51 HR inh	Wee1 degr inh	Arbovirus anti	CHOP inhibitor
CC1CCCN(c2ccc(C(=O)NCc3ccco3)cc2[N+](=O)[O-])C1 (stereo not drawn)	73*	-4	-1	-1	-11	59
Cc1cc(C(=O)N/N=C/c2ccc(-c3cccc(Br)c3)o2)n[nH]1	x	x	15	10*	x	-13
Cc1ccccc1C(=O)NNC(=O)Nc1ccccc1	-12	-1	8	-1	-1	1
CCN1Cc2c(/C=C/c3ccccc3)nc3ccc(OC)cc3c2N(c2cccc(Cl)c2)C1	x	x	-41	-2	x	-10
Cc1cc(C)c2c3c(sc2n1)C1(CCSCC1)C(C#N)=C(N)O3	100*	-5	4	-2	4	59
CC(C)(C)NC(=O)C(c1ccco1)N(C(=O)Cn1nnc(-c2ccc(F)cc2)n1)c1ccccc1F (stereo not drawn)	35	1	5	0	7	84*
CCCCOc1ccc(C)cc1CN(CCO)CCO	-2	-10	5	2	1	4
Cc1c[nH]c(=O)c([N+](=O)[O-])c1	x	x	x	-2	x	11
COc1ccc(-c2nnc(SCC(=O)Nc3ncc(C)s3)n2-c2ccccc2)cc1OC	19	-3	-8	9.9*	-11	x
COc1ccc(N(C(=O)CCl)C(C(=O)NC2CCCCC2)c2cccnc2)cc1 (stereo not drawn)	98*	-9	-14	3	8	-1
CSCCC(N=C(NS(=O)(=O)c1ccc(C)cc1)c1ccccc1)C(=O)O (stereo not drawn)	x	x	x	1	x	15
CCOC(=O)c1ccc(NC(=O)Nc2ccc3c(c2)OCCO3)cc1	1	3	-30	-3	-6	-2
COc1cccc(-n2c(SCC(=O)Nc3sc4c(c3C(N)=O)CCC4)nc3ccccc3c2=O)c1	52*	0	7	1	-8	27
COc1cccc(C2CC(c3cccs3)=NN2C(=S)Nc2ccccc2)c1OC (stereo not drawn)	65*	-12	-4	0	1	10
COc1ccc2nc3oc(C(=O)NC4CCN(Cc5ccccc5)CC4)cc3cc2c1	100*	6	1	-2	-6	28
COCCSc1ccccc1C(=O)NCc1cccnc1	0	-11	-16	1	3	0
COc1cc(CN2CCN(CCc3ccccc3)C(CCO)C2)cc(OC)c1 (stereo not drawn)	64*	-2	9	2	5	25
CC1CCCC(C)N1C(=O)c1cccc2c1-c1ccccc1/C2=N/O (stereo not drawn)	35	5	2	0	-3	45
CN1C(=O)N(C)C2(c3ccccc3)Nn3c(s/c(=C/c4ccco4)c3=O)=NC12c1ccccc1 (stereo not drawn)	29	0	5	-3	2	21
Cc1ccc(NC(=O)COc2cccc(/C=C3\SC(=S)N(CCC(=O)O)C3=O)c2)cc1Cl	x	x	24	1	x	98*
CC1CCCC(NC(=O)COC(=O)CSc2ccc3ccccc3c2)C1C (stereo not drawn)	55*	-3	3	-1	5	60
CSc1nc(C)cc(OCC(=O)N/N=C/c2ccccc2O)n1	-3	-2	15	1	-27	40
Cc1noc(C)c1S(=O)(=O)Nc1ccccc1N1CCOCC1	x	x	-6	0	x	-4
Cc1cc([N+](=O)[O-])ccc1NC(=O)CN1C2CCC1CC(NC(=O)NC13CC4CC(CC(C4)C1)C3)C2 (stereo not drawn)	40	3	-1	-3	-16	42
COc1ccccc1C(=O)N/N=C(\C)c1ccc(NC(=O)C2CC2)cc1	-2	-10	5	0	1	4
SMILES	Lmaj promast	PKD1 inh	Rad51 HR inh	Wee1 degr inh	Arbovirus anti	CHOP inhibitor
CC(C)(CCO)NC(=S)NC1CC2C=CC1C2 (stereo not drawn)	x	x	20	-1	x	9
O=C(O)CCN1C(=O)CC(N2C(=O)/C(=C/c3ccc(Cl)cc3)SC2=S)C1=O (stereo not drawn)	-4	2	8	-1	-2	14
O=C(c1ccc(S(=O)(=O)Cc2ccccc2Cl)c([N+](=O)[O-])c1)N1CCN(c2ccccn2)CC1	89*	-4	-2	2	-21	-15
Cc1ccc(C(=O)/C=C/c2ccc3c(c2)OCO3)o1	43	-2	-1	1	-8	50
Cc1cc(C)cc(-c2nnc(SCc3ccc(C(=O)O)cc3)o2)c1	4	6	x	1	5	-8
Cc1ccc(-c2nc(CSc3nc4ccccc4c(=O)n3CCO)cs2)cc1	62*	-13	-2	-1	-20	48
O=C1CCC(=O)N1OCCCOc1ccc(Br)cc1Cl	8	-10	2	-1	8	15
COc1cc(C2C=C(c3cccs3)Nc3ncnn32)cc(OC)c1OC (stereo not drawn)	6	2	-426	-2	6	-3

Screens (PubChem BioAssay)
